# Assays:
# [1] = tested on: Rattus norvegicus; experiment: Toxicity in 24 hrs fasted Wistar rat assessed as ulcer index at 100 mg/kg, po after 6 hrs; assay type: organism-based; parameters: dose 100 mg/kg, route oral; conditions: in vivo
# Outline: (§1)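 Male Wistar rats (175 ± 25 g) fasted 24 h and dosed orally. Acute arm: test agents at 100 mg/kg, indomethacin at 30 mg/kg; rats killed after 6 h, stomachs opened along the greater curvature and scored for ulcers. Chronic arm: 14-day dosing, stomachs examined post mortem at the end of the arthritis study. Ulcer index means ± SEM, n = 4.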
# [2] = tested on: Rattus norvegicus; experiment: Antipyretic activity against LPS-induced pyresis in Wistar rat assessed as change in rectal temperature at 100 mg/kg, po after 3 hrs; assay type: functional
# Outline: (§2)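 Male Wistar rats (170 ± 20 g) dosed orally: test agents at 100 mg/kg, indomethacin and aspirin at 10 mg/kg and 100 mg/kg. Half an hour later, LPS in apyrogenic saline given at 100 µg/kg i.p. Rectal temperature taken by telethermometer probe immediately before LPS and hourly from 1 to 7 h after. Change in temperature reported; means ± SEM, n = 6.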
# [3] = tested on: Rattus norvegicus; experiment: Antipyretic activity against LPS-induced pyresis in Wistar rat assessed as change in rectal temperature at 100 mg/kg, po after 5 hrs; assay type: functional; outline: as §2
# [4] = tested on: Rattus norvegicus; experiment: Antipyretic activity against LPS-induced pyresis in Wistar rat assessed as change in rectal temperature at 100 mg/kg, po after 2 hrs; assay type: functional; outline: as §2
# [5] = tested on: Rattus norvegicus; experiment: Antiarthritic activity against adjuvant-induced arthritis in Wistar rat assessed as inhibition of paw edema at 100 mg/kg, po on day 3; assay type: functional; conditions: 72 h
# Outline: (§3)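 Male Wistar rats (160 ± 10 g) dosed orally once daily for 14 days, from the day before injecting 0.1 ml Freund's complete adjuvant into the subplantar surface of the right hind paw. Paw swelling, including the uninjected left paw, and body weight recorded. Means ± SEM, n = 6; p < 0.05 versus control.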
# [6] = tested on: Rattus norvegicus; experiment: Antiinflammatory activity in Wistar rat assessed as inhibition of carrageenan-induced paw edema at 100 mg/kg, after 2 hrs; assay type: functional
# Outline: (§4)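 Male Wistar rats (170 ± 20 g) dosed orally: test agents at 100 mg/kg, reference at 10 mg/kg. One hour later, 0.1 ml of 1% carrageenan injected subplantar into the right hind paw.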
# [7] = tested on: Rattus norvegicus; experiment: Antiarthritic activity against adjuvant-induced arthritis in Wistar rat assessed as weight change at 100 mg/kg, po; assay type: functional; outline: as §3
# [8] = tested on: Mus musculus; experiment: Analgesic activity in Swiss Albino mouse assessed as number of acetic acid-induced writhing at 100 mg/kg, po after 1 hr relative to control; assay type: functional
# Outline: (§5)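 Mice dosed orally; one hour later injected i.p. with 1% v/v acetic acid at 0.1 ml/10 g. Writhings counted over 15 min, starting five minutes after injection. Means ± SEM, n = 6; p < 0.05 versus control group.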
# [9] = tested on: Rattus norvegicus; experiment: Antipyretic activity against LPS-induced pyresis in Wistar rat assessed as change in rectal temperature at 100 mg/kg, po after 4 hrs; assay type: functional; outline: as §2
# [10] = tested on: Rattus norvegicus; experiment: Antiinflammatory activity in Wistar rat assessed as inhibition of carrageenan-induced paw edema at 100 mg/kg, after 3 hrs; assay type: functional; outline: as §4
# [11] = tested on: Rattus norvegicus; experiment: Antiinflammatory activity in Wistar rat assessed as inhibition of carrageenan-induced paw edema at 100 mg/kg, after 24 hrs; assay type: functional; outline: as §4
# [12] = tested on: Rattus norvegicus; experiment: Antiarthritic activity against adjuvant-induced arthritis in Wistar rat assessed as inhibition of paw edema at 100 mg/kg, po on day 13; assay type: functional; conditions: 312 h; outline: as §3
# [13] = tested on: Rattus norvegicus; experiment: Antipyretic activity against LPS-induced pyresis in Wistar rat assessed as change in rectal temperature at 100 mg/kg, po after 6 hrs; assay type: functional; outline: as §2
# [14] = tested on: Rattus norvegicus; experiment: Antiinflammatory in SKF-525A pretreated Wistar rat assessed as inhibition of carrageenan-induced paw edema at 100 mg/kg, po after 1 hr; assay type: functional
# [15] = tested on: Rattus norvegicus; experiment: Antipyretic activity against LPS-induced pyresis in Wistar rat assessed as change in rectal temperature at 100 mg/kg, po after 1 hr; assay type: functional; outline: as §2
# [16] = tested on: Rattus norvegicus; experiment: Antiinflammatory in SKF-525A pretreated Wistar rat assessed as inhibition of carrageenan-induced paw edema at 100 mg/kg, po after 4 hrs; assay type: functional
# [17] = tested on: Rattus norvegicus; experiment: Antiinflammatory in SKF-525A pretreated Wistar rat assessed as inhibition of carrageenan-induced paw edema at 100 mg/kg, po after 3 hrs; assay type: functional
# [18] = tested on: Rattus norvegicus; experiment: Antiinflammatory in SKF-525A pretreated Wistar rat assessed as inhibition of carrageenan-induced paw edema at 100 mg/kg, po after 24 hrs; assay type: functional
# [19] = tested on: Rattus norvegicus; experiment: Antiinflammatory activity in Wistar rat assessed as inhibition of carrageenan-induced paw edema at 100 mg/kg, after 1 hr; assay type: functional; outline: as §4
# [20] = tested on: Rattus norvegicus; experiment: Antipyretic activity against LPS-induced pyresis in Wistar rat assessed as change in rectal temperature at 100 mg/kg, po after 7 hrs; assay type: functional; outline: as §2
# [21] = tested on: Rattus norvegicus; experiment: Antiinflammatory activity in Wistar rat assessed as inhibition of carrageenan-induced paw edema at 100 mg/kg, after 6 hrs; assay type: functional; outline: as §4
# [22] = tested on: Rattus norvegicus; experiment: Antiarthritic activity against adjuvant-induced arthritis in Wistar rat assessed as inhibition of paw edema at 100 mg/kg, po on day 8; assay type: functional; conditions: 192 h; outline: as §3
# [23] = tested on: Rattus norvegicus; experiment: Antiinflammatory in SKF-525A pretreated Wistar rat assessed as inhibition of carrageenan-induced paw edema at 100 mg/kg, po after 2 hrs; assay type: functional
# [24] = tested on: Rattus norvegicus; experiment: Antiinflammatory activity in Wistar rat assessed as inhibition of carrageenan-induced paw edema at 100 mg/kg, after 4 hrs; assay type: functional; outline: as §4
# [25] = tested on: Rattus norvegicus; experiment: Antiinflammatory in SKF-525A pretreated Wistar rat assessed as inhibition of carrageenan-induced paw edema at 100 mg/kg, po after 6 hrs; assay type: functional
# [26] = tested on: Mus musculus; experiment: Analgesic activity in Swiss Albino mouse assessed as inhibition of acetic acid-induced writhing responses at 100 mg/kg, po after 1 hr; assay type: functional; outline: as §5
# [27] = tested on: Rattus norvegicus; experiment: Toxicity in 24 hrs fasted Wistar rat assessed as ulcer index at 30 mg/kg, po after 6 hrs; assay type: organism-based; parameters: dose 30 mg/kg, route oral; conditions: in vivo; outline: as §1
# [28] = tested on: Rattus norvegicus; experiment: Antiarthritic activity against adjuvant-induced arthritis in Wistar rat assessed as inhibition of paw edema at 10 mg/kg, po on day 13; assay type: functional; conditions: 312 h; outline: as §3
# [29] = tested on: Rattus norvegicus; experiment: Toxicity in 24 hrs fasted Wistar rat assessed as ulcer index […], po after 14 days; assay type: organism-based; parameters: route oral; conditions: in vivo, 336 h; outline: as §1
# [30] = tested on: Rattus norvegicus; experiment: Antiinflammatory activity in Wistar rat assessed as inhibition of carrageenan-induced paw edema at 10 mg/kg, after 4 hrs; assay type: functional
# Outline: (§6)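 Male Wistar rats, 170 ± 20 g, dosed orally; 0.1 ml of 1% carrageenan injected into the right hind paw subplantar region 1 h after dosing. Paw volume read by plethysmometer at 0, 1, 2, 3, 4, 6 and 24 h after carrageenan. Percent inhibition of edema is calculated against the control group. n = 6, mean ± SEM.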
# [31] = tested on: Rattus norvegicus; experiment: Antiarthritic activity against adjuvant-induced arthritis in Wistar rat assessed as weight change at 10 mg/kg, po; assay type: functional; outline: as §3
# [32] = tested on: Rattus norvegicus; experiment: Antiarthritic activity against adjuvant-induced arthritis in Wistar rat assessed as inhibition of paw edema at 10 mg/kg, po on day 3; assay type: functional; conditions: 72 h; outline: as §3
# [33] = organism: Rattus norvegicus; experiment: animal or person; conditions: Wistar, 2 h, read-out: Inhibition
# [34] = tested on: Rattus norvegicus; experiment: Antiarthritic activity against adjuvant-induced arthritis in Wistar rat assessed as inhibition of paw edema at 10 mg/kg, po on day 8; assay type: functional; conditions: 192 h; outline: as §3
# [35] = tested on: Rattus norvegicus; experiment: Antiinflammatory activity in Wistar rat assessed as inhibition of carrageenan-induced paw edema at 10 mg/kg, after 3 hrs; assay type: functional; outline: as §6
# [36] = tested on: Rattus norvegicus; experiment: Antiinflammatory activity in Wistar rat assessed as inhibition of carrageenan-induced paw edema at 10 mg/kg, after 1 hr; assay type: functional; outline: as §6
# [37] = tested on: Rattus norvegicus; experiment: Antiinflammatory activity in Wistar rat assessed as inhibition of carrageenan-induced paw edema at 10 mg/kg, after 6 hrs; assay type: functional; outline: as §4
# [38] = tested on: Rattus norvegicus; experiment: Antiinflammatory activity in Wistar rat assessed as inhibition of carrageenan-induced paw edema at 10 mg/kg, after 24 hrs; assay type: functional; outline: as §4
smiles,measurement,setting,value
COc1cc2c(cc1OC)C(CC(=O)Nc1ccc(Cl)cc1)CC2 (configuration not stated),UI,[1],0
same,Activity,[2],-0.54 °C
same,Activity,[3],0.17 °C
same,Activity,[4],-1.69 °C
same,inhibition in vivo at 100 mg/kg,[5],28.6%
same,inhibition in vivo at 100 mg/kg,[6],63%
same,Activity,[7],3.51 g
same,Activity,[8],9.17
same,Activity,[9],-0.11 °C
same,inhibition in vivo at 100 mg/kg,[10],60.9%
same,inhibition in vivo at 100 mg/kg,[11],70%
same,inhibition in vivo at 100 mg/kg,[12],4.69%
same,Activity,[13],0.41 °C
same,inhibition in vivo at 100 mg/kg,[14],64.3%
same,Activity,[15],-0.47 °C
same,inhibition in vivo at 100 mg/kg,[16],57.9%
same,inhibition in vivo at 100 mg/kg,[17],56.7%
same,inhibition in vivo at 100 mg/kg,[18],68.2%
same,inhibition in vivo at 100 mg/kg,[19],71.9%
same,Activity,[20],0.4 °C
same,inhibition in vivo at 100 mg/kg,[21],61.1%
same,inhibition in vivo at 100 mg/kg,[22],8.08%
same,inhibition in vivo at 100 mg/kg,[23],56.1%
same,inhibition in vivo at 100 mg/kg,[24],60.9%
same,inhibition in vivo at 100 mg/kg,[25],59.6%
same,inhibition in vivo at 100 mg/kg,[26],73.5%
COc1ccc2c(c1)c(CC(=O)O)c(C)n2C(=O)c1ccc(Cl)cc1 [INDOMETHACIN],UI,[27],31.37
same,Activity,[2],-0.11 °C
same,Activity,[3],0.3 °C
same,inhibition in vivo at 10 mg/kg,[28],46.5%
same,Activity,[4],-1.03 °C
same,UI,[29],42
same,inhibition in vivo at 10 mg/kg,[30],57.8%
same,Activity,[8],16.83
same,Activity,[9],0.22 degrees C
same,Activity,[31],5.68 g
same,Activity,[13],0.35 °C
same,Activity,[15],-0.39 °C
same,inhibition in vivo at 10 mg/kg,[32],37.5%
same,inhibition in vivo at 10 mg/kg,[33],58%
same,inhibition in vivo at 10 mg/kg,[34],43.9%
same,inhibition in vivo at 10 mg/kg,[35],65.2%
same,inhibition in vivo at 10 mg/kg,[36],50%
same,inhibition in vivo at 10 mg/kg,[37],48.1%
same,Activity,[20],0.55 °C
same,inhibition in vivo at 10 mg/kg,[38],13.3%
same,inhibition in vivo at 100 mg/kg,[26],51.5%

# — ChEMBL document CHEMBL1138278, “Aromatic amide derivatives of 5,6-dimethoxy-2,3-dihydro-1H-inden(-1-yl)acetic acid as anti-inflammatory agents free of ulcerogenic liability” (Bioorg Med Chem Lett, 2007)
